Screening results deposited in PubChem by several laboratories.
An excerpt weighted towards active compounds, which were near 2.3% of everything screened.
Myeloid diff MLP – induction of myeloid progenitor differentiation, primary screen, cell-based, flow cytometry, MLPCN library; AID 624256, 2012; calls only at 10 µM; ER-HoxA9 myeloid progenitors, lysozyme-GFP differentiation; 360,000 tested, 1% active;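 active means normalized GFP-positive differentiation at or above the plate's own cutoff, the solvent-only control mean plus 3 SD; inconclusive means no clear call, values can overlap the other calls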;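 further: cells exposed to compound for four days before flow analysis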
Rpn11 inh – Rpn11 (PSMD14) deubiquitinase inhibitors, primary screen, biochemical, fluorescence polarization, uHTS. 360,000 tested, 0.59% active. 26S proteasome non-ATPase regulatory subunit 14 (Homo sapiens), O00487. inhibition, % at 20 µM. human 26S proteasome, Ub4-pepOG fluorescence polarization; 20S core pre-blocked with epoxomicin. AID 588493, 2011;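 active means inhibition at 20 µM, scaled to each plate's controls, above about 33%, limit read from the data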
HNF4A DNA FP – change in binding of human HNF4A to DNA, primary screen, biochemical, fluorescence polarization, FITC-DNA | Hepatocyte nuclear factor 4-alpha (Homo sapiens), P41235 | 1 h | activity change, % at 10 µM | 360,000 tested, 0.3% active | AID 1224865, 2016; in the data active means activity change above about 30%, passing the limit was not always enough
Target sequence (P41235 whole entry, looked up): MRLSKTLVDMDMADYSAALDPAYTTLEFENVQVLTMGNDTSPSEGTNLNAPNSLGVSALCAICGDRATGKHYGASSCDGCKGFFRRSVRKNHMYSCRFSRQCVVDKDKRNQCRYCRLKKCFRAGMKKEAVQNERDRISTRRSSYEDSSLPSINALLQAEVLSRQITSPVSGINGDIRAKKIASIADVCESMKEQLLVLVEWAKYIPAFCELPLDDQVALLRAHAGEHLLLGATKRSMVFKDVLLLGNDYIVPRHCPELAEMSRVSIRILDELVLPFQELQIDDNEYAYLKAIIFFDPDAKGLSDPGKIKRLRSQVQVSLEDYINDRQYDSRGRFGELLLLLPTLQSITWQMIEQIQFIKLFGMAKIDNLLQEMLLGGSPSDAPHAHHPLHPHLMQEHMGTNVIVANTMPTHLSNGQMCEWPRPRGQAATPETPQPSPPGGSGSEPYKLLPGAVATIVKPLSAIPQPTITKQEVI
CSN inh – inhibitors of CSN-mediated cullin deneddylation, primary screen, biochemical, fluorescence polarization, uHTS; COP9 signalosome complex subunit 5 (Homo sapiens), Q92905; Purified CSN, SCF-Nedd8-OG deneddylation; inhibition, % at 12.5 µM; 360,000 tested, 0.38% active; AID 651999, 2013;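 active means pattern-corrected inhibition above about 35%, with an unprinted fluorescence ratio check between 0.5 and 1.5, limit read from the data, passing the limit was not always enough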;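 further: 0% = enzyme with substrate and 100% = substrate without enzyme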
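assay system = purified human Csn5 enzyme expressed in HEK293T cells | amount = 0.24 nM enzyme | buffer or medium = Tris/NaCl/DTT buffer, pH 7.5 | reagent = 10 nM SCFSkp2-Nedd8OG | compound = one concentration, 12.5 µM, 0.25% DMSO | times = 90 min reaction at room temperature | signal = FP | read-out basis = % inhibition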
TPT1 inh – Candida albicans TPT1 enzyme inhibitors, primary screen, biochemical, fluorescence polarization | tRNA 2'-phosphotransferase TPT1 (Candida albicans SC5314) | recombinant caTPT1, FP RNA substrate dephosphorylation | inhibition, % at 5 µM | 300,000 tested, 0.81% active;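 active means inhibition above the mean of all tested compounds plus 3 SD, set per screening campaign, cut at about 24% in these data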;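 further: plate controls were DMSO alone for no effect and ferristatin control at 100 nM for full effect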
Rpn11 confirm – Rpn11 (PSMD14) deubiquitinase inhibitors, confirmation, biochemical, fluorescence polarization, single concentration | shares compounds with Rpn11 inh | purified human 26S proteasome, Ub4-pepOG fluorescence polarization; proteasome pretreated with epoxomicin | inhibition, % at 20 µM | 1,900 tested, 29% active
MMP-2 counter – MMP-2 enzyme inhibition, confirmation, counter-screen for RPN11 inhibitor project, biochemical, fluorescence, single concentration; shares compounds with Rpn11 inh; recombinant MMP-2, FRET peptide cleavage fluorescence; inhibition, % at 20 µM; 1,900 tested, 4% active; AID 602330, 2012;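 further: human MMP-2 activated beforehand with APMA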
Thrombin FP – bovine thrombin protease inhibition, confirmation, counter-screen for Rpn11 inhibitor project, biochemical, fluorescence polarization, single concentration | bovine thrombin cleavage of Ub4-pepOG | AID 602333, 2012 | inhibition, % at 20 µM | 1,900 tested, 13% active | shares compounds with Rpn11 inh;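 active means mean inhibition at least 40% at 20 µM, or signal 3 deviations below plate average, so some actives read negative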;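 further: plate controls were thrombin with DMSO for no effect and buffer wells lacking thrombin for full effect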
* hit, by the source's call; i = inactive; ? = inconclusive; . = no result given; + = active, no number. Unless noted, no stated cut-off is given here; in the data, active means inhibition above about 40%; inactive means the rest.

SMILES	Myeloid diff MLP	Rpn11 inh	HNF4A DNA FP	CSN inh	TPT1 inh	Rpn11 confirm	MMP-2 counter	Thrombin FP
CCN1C(=O)/C(=C\N2CCCc3ccccc32)SC1=S	i	8	1	0	1	.	.	.
CC(=O)Oc1ccc(C#C/C=C2\c3ccccc3C(=O)N2c2ccccc2)cc1	i	72*	27	6	.	51*	-1	-87
COCCn1c(N)c(S(=O)(=O)c2cccs2)c2nc3ccccc3nc21	i	-6	5	0	-3	.	.	.
N#CC(C#N)=Cc1ccc(-c2ccc(S(=O)(=O)N=C(N)N)cc2)o1	i	46*	3	18	8	26	76*	11
O=C(Nc1nc(-c2nc3ccccc3s2)cs1)c1ccco1	i	191*	27	9	2	140*	18	24
CCOC(=O)C1=C(C)N=c2s/c(=C/c3ccc(OCC(=O)O)cc3)c(=O)n2C1c1ccc(SC)cc1 (stereo not drawn)	i	22	-3	34	.	.	.	.
CCC(C)(C(=O)Nc1ccc2c(c1)OCCO2)N(C(C)=O)c1ccc(C(N)=O)cc1 (stereo not drawn)	i	51*	3	-1	-1	0	-28	2
Cc1ccc([C@@H]2CC(=O)[C@@H]3CN(S(=O)(=O)c4ccc(C)cc4)[C@H](c4ccccc4F)C[C@@H]3N2S(=O)(=O)c2ccc(C)cc2)cc1	i	50*	4	3	.	5	8	0
CCOC(=O)c1sc2nc(CN3CCN(c4cccc(C(F)(F)F)c4)CC3)[nH]c(=O)c2c1C	i	49*	20	15	6	29	-13	5
CCOc1ccc2nc(Nc3nc(CSc4nnnn4-c4ccccc4)cc(=O)[nH]3)nc(C)c2c1	i	38*	18	9	2	-3	-18	6
Cc1ccc(-c2nn(CC(=O)NCc3cc(-c4nn(C)c(=O)c5ccccc45)ccc3C)c(=O)c3ccccc23)cc1	i	80*	-8	27	-5	7	-20	-3
CC(=O)Nc1ccc(NC(=O)CSc2ccc(-c3cccnc3)nn2)cc1	i	3	1	3	0	.	.	.
S=C(Nc1ccccc1Oc1ccccc1)Nc1cccc(Cl)c1Cl	i	5	6	-18	-2	.	.	.
COc1ccc(S(=O)(=O)NCc2ccncc2)cc1OC	i	-2	2	3	-2	.	.	.
O=c1[nH]c2ccccc2nc1NCCN1CCOCC1	i	43*	2	1	1	-13	-17	-4
CC(C)(C)OC(=O)[C@H](Cc1ccccc1)NC(=O)c1ncn2c1c(=O)[nH]c1ccc(Br)cc12	i	83*	-1	11	.	-5	-33	-14
Cc1ccc(S(=O)(=O)/C=C2\OCc3ccccc32)cc1	i	.	-1	-3	.	.	.	.
COc1cc(/C=C2\SC(=S)N(CC(=O)Nc3ccccn3)C2=O)cc(OC)c1OC	i	60*	11	12	13	38	-5	25
Cc1cc(C)cc(NC(=O)Cn2nnc(C(=O)NCc3ccc4c(c3)OCO4)c2N)c1	i	157*	8	18	3	101*	14	-9
COc1ccc(CCNC(=O)CCc2cn(C)c3ccccc23)c(OC)c1OC	i	7	3	4	-5	.	.	.
CCn1nnnc1NCc1ccc(N2CCCC2)cc1	i	59*	7	-10	3	0	11	-4
O=C(CSc1ncccc1C(=O)O)c1cccc(C(F)(F)F)c1	i	121*	56*	-9	-2	-4	-27	-12
CCN(CC(=O)Nc1c(F)cccc1F)C(=O)CCSc1ccc(F)cc1	i	-7	3	1	0	.	.	.
CCOC(=O)c1sc2nc(C)n(N)c(=O)c2c1C	i	0	3	0	-1	.	.	.
COc1cccc2cc(C(=O)Nc3ccc(F)cc3)c(=Nc3ccc(C(=O)O)cc3)oc12	i	128*	-83	26	0	117*	-4	-17
SMILES	Myeloid diff MLP	Rpn11 inh	HNF4A DNA FP	CSN inh	TPT1 inh	Rpn11 confirm	MMP-2 counter	Thrombin FP
CC(OC(=O)c1ccc(NC(=O)CC#N)cc1)C(=O)Nc1ccc2c(c1)OCCO2 (stereo not drawn)	i	17	7	2	6	.	.	.
Clc1ccc(C2Nc3ccccc3-n3cccc32)cc1 (stereo not drawn)	i	54*	4	2	3	13	9	-9
COc1ccc(C=C(C#N)C(=O)c2ccccc2)cc1	i	.	3	2	.	.	.	.
Cc1ccc(N(Cc2ccccc2)C(=O)c2cc(S(=O)(=O)N3CCOCC3)ccc2F)cc1	i	46*	15	8	.	9	-19	-1
Clc1cccc2sc(N3CCOCC3)nc12	i	33*	-2	0	-1	-7	-47	-12
O=C(NCCCCNC(=O)c1ccc(Cl)s1)c1ccc(Cl)s1	i	6	1	-3	1	.	.	.
Cc1ccccc1NC(=S)NCc1cccs1	i	162*	-25	0	-3	0	-16	-4
O=C(N/N=C/c1cc([N+](=O)[O-])ccc1O)c1cc(-c2ccccc2)nc2ccccc12	?	42*	4	6	3	43*	24	-7
Cc1nc2ccccn2c1-c1csc(NCc2ccco2)n1	i	103*	-2	-1	-4	-10	34	-20
O=C(Nc1ccc(F)cc1)c1ccc(NC(=O)C2CCCO2)cc1 (stereo not drawn)	i	0	-1	6	0	.	.	.
CCCCNC(=O)c1nc(C2CCN(S(=O)(=O)c3ccc(S(C)(=O)=O)cc3)CC2)oc1-c1ccccc1	i	.	0	2	.	.	.	.
CCN1C(=O)/C(=C\N2CCN(C(=O)c3ccco3)CC2)SC1=S	i	3	-6	2	5	.	.	.
CN(CC(=O)Nc1ccc(F)cc1)C(=O)CCc1nc2sc3c(c2c(=O)[nH]1)CCCC3	i	48*	6	15	15	38	-31	19
